# ChEMBL document CHEMBL4257484, “Membrane-active antimicrobial poly(amino-modified alkyl) β-cyclodextrins synthesized via click reactions” (Medchemcomm, 2018)
# Experiments:
# [1] = Lipophilicity, log P of the compound; format: physicochemical; conditions: octanol/water
# Staphylococcus aureus [2] = experiment: Antibacterial activity against methicillin-sensitive Staphylococcus aureus FDA 209P after 20 hrs by liquid microdilution method; format: functional
# In short: (§1)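 Two-fold serial dilutions of compound in Mueller–Hinton broth, inoculated with 1 × 10^4 cells and cultured at 37 °C for 20 h in microtiter wells.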
# Bacillus subtilis = experiment: Antibacterial activity against drug-sensitive Bacillus subtilis 168 after 20 hrs by liquid microdilution method; format: functional; conditions: subsp. subtilis str. 168, 20 h; in short: as §1
# Escherichia coli = experiment: Antibacterial activity against drug-sensitive Escherichia coli K-12 W3110 after 20 hrs by liquid microdilution method; format: functional; conditions: K-12 substr. W3110, 20 h; in short: as §1
# Salmonella typhimurium = experiment: Antibacterial activity against drug-sensitive Salmonella typhimurium LT2 after 20 hrs by liquid microdilution method; format: functional, Salmonella enterica subsp. enterica serovar Typhimurium; conditions: Salmonella enterica, LT2, 20 h; in short: as §1
# Pseudomonas aeruginosa = experiment: Antibacterial activity against drug-sensitive Pseudomonas aeruginosa PAO1 after 20 hrs by liquid microdilution method; format: functional; conditions: PAO1, 20 h; in short: as §1
# [3] = (§2) Hemolytic activity in rabbit RBC at 50 uM after 20 mins relative to control; format: ADME, cell-based, Oryctolagus cuniculus, Erythrocyte; conditions: rabbit red blood cells (erythrocytes), read-out: Activity
# In short: (§3)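 Rabbit erythrocytes suspended in 150 mM NaCl/10 mM Hepes-NaOH, pH 7.4, at 0.5% hematocrit (final) and incubated with compound at 37 °C. The table footnote gives 20 min; the methods section gives 30 min. Hemolysis was read as absorbance at 540 nm, with 50 µM lysolecithin defining 100% hemolysis.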
# [4] = Hemolytic activity in rabbit RBC at 20 uM after 20 mins relative to control; format: ADME, cell-based, Oryctolagus cuniculus, Erythrocyte; conditions: rabbit red blood cells (erythrocytes), read-out: Activity; in short: as §3
# [5] = Hemolytic activity in rabbit RBC at 10 uM after 20 mins relative to control; format: ADME, cell-based, Oryctolagus cuniculus, Erythrocyte; conditions: rabbit red blood cells (erythrocytes), read-out: Activity; in short: as §3
# [6] = Hemolytic activity in rabbit RBC at 5 uM after 20 mins relative to control; format: ADME, cell-based, Oryctolagus cuniculus, Erythrocyte; conditions: rabbit red blood cells (erythrocytes), read-out: Activity; in short: as §3
# [7] = Hemolytic activity in rabbit RBC at 2 uM after 20 mins relative to control; format: ADME, cell-based, Oryctolagus cuniculus, Erythrocyte; conditions: rabbit red blood cells (erythrocytes), read-out: Activity; in short: as §3
# [8] = Hemolytic activity in rabbit RBC at 1 uM after 20 mins relative to control; format: ADME, cell-based, Oryctolagus cuniculus, Erythrocyte; conditions: rabbit red blood cells (erythrocytes), read-out: Activity; in short: as §3
# Staphylococcus aureus [9] = experiment: Antibacterial activity against methicillin-resistant Staphylococcus aureus MS29202 after 18 to 20 hrs by agar dilution method; format: functional
# In short: (§4)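 Agar dilution per CLSI. Overnight broth cultures were diluted 100-fold, and one loopful (about 10^5 to 10^4 CFU) was spotted onto agar plates containing the CD. Growth was scored after 18–20 h at 37 °C. MIC values are in µM.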
# Streptococcus agalactiae = experiment: Antibacterial activity against drug-resistant Streptococcus agalactiae B1 after 18 to 20 hrs by agar dilution method; format: functional; in short: as §4
# Enterococcus faecium = experiment: Antibacterial activity against drug-resistant Enterococcus faecium MS29120 after 18 to 20 hrs by agar dilution method; format: functional; in short: as §4
# Enterococcus faecalis [10] = experiment: Antibacterial activity against drug-resistant Enterococcus faecalis MS29030 after 18 to 20 hrs by agar dilution method; format: functional; in short: as §4
# Enterococcus faecalis [11] = experiment: Antibacterial activity against vancomycin-resistant Enterococcus faecalis MS29016 after 18 to 20 hrs by agar dilution method; format: functional; in short: as §4
# Staphylococcus aureus [12] = experiment: Induction of membrane disruption in methicillin-sensitive Staphylococcus aureus FDA 209P assessed as increase in K+ efflux after 30 mins; format: functional; conditions: 0.5 h, read-out: ED50 (the source's name)
# In short: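 S. aureus washed twice and suspended at 2 × 10^9 cells per cm3 in 100 mM choline chloride/50 mM Mops-Tris, pH 7.2, then exposed to compound at 37 °C for 30 min. Released K+ was measured in the centrifuged supernatant with a K+-selective electrode. Melittin (10 µM) defined 100% efflux, and ED50 is the concentration giving 50% efflux.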
# Staphylococcus aureus [13] = experiment: Antibacterial activity against Staphylococcus aureus FDA 209P assessed as decrease in cell viability after 30 mins by colony counting method; format: functional; conditions: 0.5 h
# In short: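 S. aureus washed twice and suspended at 2 × 10^9 cells per cm3 in 100 mM choline chloride/50 mM Mops-Tris, pH 7.2. Exposed to CD at 37 °C for 30 min. An aliquot was diluted in physiological saline, plated on polypeptone/yeast extract/NaCl agar and incubated overnight at 37 °C. Viability was taken from colony counts; LC50 is the concentration giving 50% viability.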
# Erythrocyte = experiment: as §2; format: ADME, cell-based, Oryctolagus cuniculus; conditions: erythrocyte, 20 min, 50 µM; in short: as §3
# Staphylococcus aureus [14] = experiment: Induction of membrane disruption in methicillin-sensitive Staphylococcus aureus FDA 209P assessed as increase in K+ efflux at 10 uM after 30 mins relative to control; format: functional
# In short: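 S. aureus suspension (2 × 10^9 cells per cm3, 100 mM choline chloride/50 mM Mops-Tris, pH 7.2) treated with CD at 37 °C for 30 min, then centrifuged. K+ released into the supernatant was read with a K+-selective electrode. Efflux is expressed relative to 10 µM melittin, which sets 100%.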
Structure (SMILES),logP [1],MIC (Staphylococcus aureus [2]),MIC (Bacillus subtilis),MIC (Escherichia coli),MIC (Salmonella typhimurium),MIC (Pseudomonas aeruginosa),"hemolysis at 20 min, 50 µM [3]","hemolysis at 20 min, 20 µM [4]","hemolysis at 20 min, 10 µM [5]","hemolysis at 20 min, 5 µM [6]","hemolysis at 20 min, 2 µM [7]","hemolysis at 20 min, 1 µM [8]",MIC (Staphylococcus aureus [9]),MIC (Streptococcus agalactiae),MIC (Enterococcus faecium),MIC (Enterococcus faecalis [10]),MIC (Enterococcus faecalis [11]),EC50 (Staphylococcus aureus [12]),LC50 (Staphylococcus aureus [13]),also measured
CCCCNCc1cn(C[C@H]2O[C@@H]3O[C@H]4[C@H](O)[C@@H](O)[C@@H](O[C@H]5[C@H](O)[C@@H](O)[C@@H](O[C@H]6[C@H](O)[C@@H](O)[C@@H](O[C@H]7[C@H](O)[C@@H](O)[C@@H](O[C@H]8[C@H](O)[C@@H](O)[C@@H](O[C@H]9[C@H](O)[C@@H](O)[C@@H](O[C@H]2[C@H](O)[C@H]3O)O[C@@H]9Cn2cc(CNCCCC)nn2)O[C@@H]8Cn2cc(CNCCCC)nn2)O[C@@H]7Cn2cc(CNCCCC)nn2)O[C@@H]6Cn2cc(CNCCCC)nn2)O[C@@H]5Cn2cc(CNCCCC)nn2)O[C@@H]4Cn2cc(CNCCCC)nn2)nn1,-0.9,11 to 22 µM,11 µM,> 44 µM,> 44 µM,> 44 µM,0%,0%,0%,0%,0%,0%,> 44 µM,> 44 µM,> 44 µM,> 44 µM,> 44 µM,> 50 µM,> 50 µM,
CCCCCCCNCc1cn(C[C@H]2O[C@@H]3O[C@H]4[C@H](O)[C@@H](O)[C@@H](O[C@H]5[C@H](O)[C@@H](O)[C@@H](O[C@H]6[C@H](O)[C@@H](O)[C@@H](O[C@H]7[C@H](O)[C@@H](O)[C@@H](O[C@H]8[C@H](O)[C@@H](O)[C@@H](O[C@H]9[C@H](O)[C@@H](O)[C@@H](O[C@H]2[C@H](O)[C@H]3O)O[C@@H]9Cn2cc(CNCCCCCCC)nn2)O[C@@H]8Cn2cc(CNCCCCCCC)nn2)O[C@@H]7Cn2cc(CNCCCCCCC)nn2)O[C@@H]6Cn2cc(CNCCCCCCC)nn2)O[C@@H]5Cn2cc(CNCCCCCCC)nn2)O[C@@H]4Cn2cc(CNCCCCCCC)nn2)nn1,0.36,5 to 40 µM,5 µM,20 µM,20 µM,40 µM,,116%,110%,85%,39%,9%,> 40 µM,> 40 µM,> 40 µM,> 40 µM,> 40 µM,30 µM,15 µM,Activity (Erythrocyte): 137%
CCCCCCNCc1cn(C[C@H]2O[C@@H]3O[C@H]4[C@H](O)[C@@H](O)[C@@H](O[C@H]5[C@H](O)[C@@H](O)[C@@H](O[C@H]6[C@H](O)[C@@H](O)[C@@H](O[C@H]7[C@H](O)[C@@H](O)[C@@H](O[C@H]8[C@H](O)[C@@H](O)[C@@H](O[C@H]9[C@H](O)[C@@H](O)[C@@H](O[C@H]2[C@H](O)[C@H]3O)O[C@@H]9Cn2cc(CNCCCCCC)nn2)O[C@@H]8Cn2cc(CNCCCCCC)nn2)O[C@@H]7Cn2cc(CNCCCCCC)nn2)O[C@@H]6Cn2cc(CNCCCCCC)nn2)O[C@@H]5Cn2cc(CNCCCCCC)nn2)O[C@@H]4Cn2cc(CNCCCCCC)nn2)nn1,-0.06,3 to 10 µM,3 µM,5 µM,10 µM,10 µM,110%,64%,25%,7%,4%,0%,21 µM,10 µM,10 µM,> 42 µM,42 µM,15 µM,15 µM,
CC[C@H](C)[C@H](NC(=O)CN)C(=O)NCC(=O)N[C@@H](C)C(=O)N[C@H](C(=O)N[C@@H](CC(C)C)C(=O)N[C@@H](CCCCN)C(=O)N[C@H](C(=O)N[C@@H](CC(C)C)C(=O)N[C@H](C(=O)N[C@H](C(=O)NCC(=O)N[C@@H](CC(C)C)C(=O)N1CCC[C@H]1C(=O)N[C@@H](C)C(=O)N[C@@H](CC(C)C)C(=O)N[C@H](C(=O)N[C@@H](CO)C(=O)N[C@@H](Cc1c[nH]c2ccccc12)C(=O)N[C@H](C(=O)N[C@@H](CCCCN)C(=O)N[C@@H](CCCNC(=N)N)C(=O)N[C@@H](CCCCN)C(=O)N[C@@H](CCCNC(=N)N)C(=O)N[C@@H](CCC(N)=O)C(=O)N[C@@H](CCC(N)=O)C(N)=O)[C@@H](C)CC)[C@@H](C)CC)[C@@H](C)O)[C@@H](C)O)C(C)C)C(C)C [MELITTIN],,,,,,,,,,,,,,,,,,0.2 to 0.5 µM,0.2 to 0.5 µM,Activity (Staphylococcus aureus [14]): 100%
